Experimental data published in paper PMC3797290 (Experimental and Therapeutic Medicine, 2013).

How the values were obtained:
P. aeruginosa 8–97 = test: Interaction study, checkerboard titration; format: cell-based, Pseudomonas aeruginosa; conditions: antibiotic in combination with RNL (ranalexin)
E. coli 31–97 = test: Interaction study, checkerboard titration; format: cell-based, Escherichia coli
E. coli 7–98 = test: Interaction study, checkerboard titration; format: cell-based, Escherichia coli
MS S. aureus 56–96 = test: Interaction study, checkerboard titration; format: cell-based, Staphylococcus aureus; conditions: antibiotic in combination with RNL (ranalexin)
MS S. aureus 14–99 = test: Interaction study, checkerboard titration; format: cell-based, Staphylococcus aureus; conditions: antibiotic in combination with RNL (ranalexin)
How it was run: (§1)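 Checkerboard titration of peptide plus clinical antibiotic against representative clinical MS S. aureus isolates in polypropylene microtiter plates. […] Mueller-Hinton broth, inoculum 5×10^5 cfu/ml, 18 h at 35°C in air. MIC is the lowest concentration inhibiting visible growth. FIC index = A/MICA + B/MICB; synergy ≤0.5.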

MS S. aureus 15–99 = test: Interaction study, checkerboard titration; format: cell-based, Staphylococcus aureus; conditions: antibiotic in combination with RNL (ranalexin)
How it was run: as §1

MS S. aureus 21–99 = test: Interaction study, checkerboard titration; format: cell-based, Staphylococcus aureus; conditions: antibiotic in combination with RNL (ranalexin)
E. coli ATCC 25922 = test: Interaction study, checkerboard titration; format: cell-based, Escherichia coli; conditions: antibiotic in combination with RNL (ranalexin)
P. aeruginosa = conditions: at 2 mg/l, in vitro, cited from earlier work; for effect on P. aeruginosa at 48 h: incubation continued for 48 h
[1] = antibiotic in combination with MG II (magainin II)
[2] = antibiotic in combination with RNL (ranalexin)

Molecule | FIC index (P. aeruginosa 8–97) | FIC index (E. coli 31–97; [1]) | FIC index (E. coli 7–98; [1]) | FIC index (MS S. aureus 56–96) | FIC index (MS S. aureus 14–99) | FIC index (MS S. aureus 15–99) | FIC index (MS S. aureus 21–99) | FIC index (E. coli ATCC 25922) | FIC index (E. coli 31–97; [2]) | FIC index (E. coli 7–98; [2]) | effect on P. aeruginosa cell growth at 24 h (P. aeruginosa) | effect on P. aeruginosa at 48 h (P. aeruginosa)
CC(C)(O/N=C(\C(=O)N[C@@H]1C(=O)N2C(C(=O)[O-])=C(C[n+]3ccccc3)CS[C@H]12)c1csc(N)n1)C(=O)O [CAZ, ceftazidime] | 1.500 | 0.187 | 0.312 | – | – | – | – | – | – | – | – | –
CC[C@H]1OC(=O)[C@H](C)[C@@H](O[C@H]2C[C@@](C)(OC)[C@@H](O)[C@H](C)O2)[C@H](C)[C@@H](O[C@@H]2O[C@H](C)C[C@H](N(C)C)[C@H]2O)[C@](C)(OC)C[C@@H](C)C(=O)[C@H](C)[C@@H](O)[C@]1(C)O [CLR, clarithromycin] | 0.375 | 1.500 | 1.500 | 0.312 | 0.250 | 0.187 | 0.250 | 0.375 | 0.312 | 0.312 | no effect on cell growth | bactericidal
CO/N=C(\C(=O)N[C@@H]1C(=O)N2C(C(=O)O)=C(CSc3nc(=O)c(=O)[nH]n3C)CS[C@H]12)c1csc(N)n1 [CRO, ceftriaxone] | 0.750 | 0.312 | 0.250 | 1.500 | 1.000 | 1.250 | 1.500 | 1.000 | 1.250 | 1.250 | – | –
C[C@H]1c2cccc(O)c2C(=O)C2=C(O)[C@]3(O)C(=O)C(C(N)=O)=C(O)[C@@H](N(C)C)[C@@H]3[C@@H](O)[C@@H]21 [D, doxycycline] | 0.312 | 1.250 | 2.000 | 0.312 | 0.312 | 0.250 | 0.187 | 0.312 | 0.375 | 0.312 | – | –
C[C@@H](O)[C@H]1C(=O)N2C(C(=O)O)=C(S[C@@H]3CN[C@H](C(=O)N(C)C)C3)[C@H](C)[C@H]12 [MEM, meropenem] | 1.000 | 0.375 | 0.375 | 1.250 | 1.250 | 1.500 | 1.500 | 0.750 | 1.000 | 1.500 | – | –
CCN1CCN(C(=O)N[C@@H](C(=O)N[C@@H]2C(=O)N3[C@@H]2SC(C)(C)[C@@H]3C(=O)O)c2ccccc2)C(=O)C1=O [PIP, piperacillin] | 1.000 | 0.312 | 0.250 | – | – | – | – | 0.750 | 1.250 | 1.000 | – | –
CC[C@H]1OC(=O)[C@H](C)[C@@H](O[C@H]2C[C@@](C)(OC)[C@@H](O)[C@H](C)O2)[C@H](C)[C@@H](O[C@@H]2O[C@H](C)C[C@H](N(C)C)[C@H]2O)[C@](C)(O)C[C@@H](C)C(=O)[C@H](C)[C@@H](O)[C@]1(C)O [erythromycin] | – | – | – | – | – | – | – | – | – | – | no effect on cell growth | bactericidal
amoxicillin-clavulanate [AMC] | 1.000 | 0.312 | 0.187 | – | 1.000 | 1.500 | – | 1.500 | – | 1.000 | – | –
polymyxin E [POL-E] | 0.250 | 1.500 | – | – | – | – | – | 0.187 | 0.250 | 0.312 | – | –
